Measurements reported in the M2OR odorant receptor database.

What follows are compounds tested against T1, OR13G1 (Homo sapiens) (UniProt Q8NGZ3). Conditions: stereoisomer not certain.
T1 sequence (whole entry): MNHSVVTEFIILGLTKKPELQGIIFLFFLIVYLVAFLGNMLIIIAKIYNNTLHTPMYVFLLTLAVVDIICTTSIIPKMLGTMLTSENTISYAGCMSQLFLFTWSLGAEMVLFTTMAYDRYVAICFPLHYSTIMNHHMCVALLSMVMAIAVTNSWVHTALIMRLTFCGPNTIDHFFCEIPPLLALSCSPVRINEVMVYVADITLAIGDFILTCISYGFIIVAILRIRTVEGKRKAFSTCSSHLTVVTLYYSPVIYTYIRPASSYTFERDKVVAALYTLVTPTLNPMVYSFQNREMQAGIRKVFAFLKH
Outline: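 Values were gathered from published papers (main text and supplementary material), with extra details requested from the original authors when needed, and checked for typos and inconsistencies. Each receptor–molecule pair is called responsive (active) if the original authors judged the measured signal statistically different from baseline, and non-responsive (inactive) otherwise. Assay methods varied by source, often transient mammalian cell-line luciferase assays. Recorded details include cell line, G-protein, co-transfected protein and tags.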

Row | Structure (SMILES) | odorant receptor agonist call
1 | CC1=NC(C)C(C)S1 (stereo not given) | inactive
2 | CCCCCC(=O)C(C)C(C)=O (stereo not given) | inactive
3 | Cc1cnc(C)c(C)n1 | inactive
4 | CCC(S)C(C)CO (stereo not given) | inactive
5 | CC1CCCCCCCCCCCCC(=O)C1 (stereo not given) | inactive
6 | CC1=C(O)C(=O)C(C)O1 (stereo not given) | inactive
7 | CC1=C(O)C(=O)OC1C (stereo not given) | inactive
8 | CCCC(S)CCOC(C)=O (stereo not given) | inactive
9 | CC(CO)CS (stereo not given) | inactive
10 | CC(=O)c1c(C)c([N+](=O)[O-])c(C(C)(C)C)c([N+](=O)[O-])c1C | inactive
11 | CCCCCC(S)C(C)CO (stereo not given) | inactive
12 | CCC1OC(C)=C(O)C1=O (stereo not given) | inactive
13 | CCCCCCC=CCCC=O | inactive
14 | CCC1OC(=O)C(O)=C1C (stereo not given) | inactive
15 | CCCCC(S)C(C)CO (stereo not given) | inactive
